The text below walks through data of ChEMBL document CHEMBL4513216, “Probing the Open Global Health Chemical Diversity Library for Multistage-Active Starting Points for Next-Generation Antimalarials” (ACS Infect Dis, 2020).

The structures appear in SMILES notation.

A short description of the series: Toxicity liver stage against HepG2, at 10uM. Particulars: human, HepG2-A16-CD81EGFP cells; read-out: INHIBITION
The format is cell-based. Also noted: test concentration 10 uM, cell line HepG2-A16-CD81EGFP. The method in brief: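 Uninfected HepG2-A16-CD81EGFP cells, 3 × 10^3 per well, 1536-well, plated on prespotted compound at 10 μM final, parasite-free screening media added to match infected plates; puromycin 10 μM positive, DMSO 0.5% negative; run in parallel with 48 h PbLuc assay at 37 °C, 5% CO2; viability by CellTiter-Glo luminescence, normalized to controls.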
As to `COC(=O)CCCC(=O)N1CCC(CO)(CCc2ccccc2)CC1`, the cytotoxicity at 10 µM stood at 1.34%.
The result for `Nc1nnc(SCc2cc(=O)n3c4c(sc3n2)CCCC4)s1` reads 7.83%.
The result for `O=S1(=O)N(c2ccccc2)C[C@H](O)[C@]12CCNC2` reads 0.827%; that for `CC(C)CNC(=O)CNc1c(NCc2ccncc2)c(=O)c1=O`, -4.44%.
The result for `O=C(Cn1ccc2ccccc21)Nc1cc(N2CCOCC2)ncn1` reads -14%; that for `COCCn1cnc(-c2nc(C(=O)N3CCOCC3)c3ccccn23)c1`, -10.3%; that for `COCC1CN(C(=O)Cc2cccs2)Cc2nnn(CC3CC3)c21` (stereo unspecified), 5.98%.
Consider `Cc1nc(N2CCOCC2)nc2c1CCN(C(=O)C1CC1)CC2`, for which the cytotoxicity at 10 µM is 2.23%.
The result for `O=C(c1ccc[nH]1)N1CCOCC2(CCN(C3CCOCC3)C2)C1` (stereo unspecified) reads 10.7%; that for `NC(=O)C1CCN(C(=O)Cn2ccc3cc(Br)ccc32)CC1`, 11.1%.
As for `Cc1ccc2cnn(CCC(=O)Nc3nc(C)c(C)s3)c2c1`, the cytotoxicity at 10 µM is 2.57%.
As for `Cc1nc(C(Cc2ccsc2)NC(=O)CN2CCOCC2)sc1C` (stereo unspecified), the cytotoxicity at 10 µM came to 2.7%.
The result for `Cc1cc(O)nc(C2CCN(C(=O)CO)CC2)n1` reads 0.01%; that for `CS(=O)(=O)c1cc(Cl)cnc1C1CCCN(C(=O)C2CCOCC2)C1` (stereo unspecified), 4.34%; that for `O=C(CN1CCCCCC1)N1CCc2nnc(C3CCCNC3)n2CC1` (stereo unspecified), -5.56%.
As for `Cc1nc(C2CCN(C(C)C)CC2)sc1Br`, the figure is -3.02%.
The result for `O=C(Cc1ccc(O)cc1)N1CCCC(O)(CN2CCOCC2)CC1` (stereo unspecified) reads -1.45%.
Regarding `Cc1noc(C)c1-c1ccc(C2CCCN2CCC(N)=O)nc1` (stereo unspecified), the cytotoxicity at 10 µM was found to be 1.94%.
On to `Cc1cccc(CC2CCCN(C(=O)C3CCOCC3)C2)n1` (stereo unspecified), for which the cytotoxicity at 10 µM worked out at 2.16%.
As for `Cc1cc(-c2ccccc2C(=O)O)nc(C2CCCN(C)C2)n1` (stereo unspecified), the figure is -5.03%; as for `CCc1cc(O)nc(C2CCCN2C(=O)COC)n1` (stereo unspecified), -11.5%.
The result for `COCCC(=O)N1CCCC1c1csc(Nc2ccccn2)n1` (stereo unspecified) reads -13.2%.
As for `NC(=O)CN1CCC(c2cc(C(F)(F)F)n3ccnc3n2)CC1`, the figure is -2.28%.
Turning to `Cc1noc(C)c1-c1cccc(CC2CCN(C(=O)CCC(=O)O)C2)n1` (stereo unspecified), the cytotoxicity at 10 µM is -8.44%.
The result for `Cc1ccc2nc(C3CCCN(Cc4ccccc4)C3)nc(O)c2c1` (stereo unspecified) reads 6.67%; that for `COc1ccccc1-c1nc(C(=O)N(C)C)n2ccncc12`, 12.6%; that for `Cc1cc(NC(=O)N2CCC[C@@H]2CO)nn1-c1ccccc1Cl`, -1.29%.
As for `CC(C)c1noc(CCC(=O)N(CC2CCOC2)C2CC2)n1` (stereo unspecified), the figure is 8.01%.
The result for `COc1ccc(OC)c(CNC2CCCN(c3cccnn3)C2)c1` (stereo unspecified) reads -4.67%; that for `CC(Oc1cc(Cl)cc(Cl)c1)C(=O)NCCC(=O)N(C)C` (stereo unspecified), -6.51%.
As to `CC(C)(C)Oc1ccc(CN)c(C(F)(F)F)c1`, the cytotoxicity at 10 µM worked out at 9.5%.
The result for `Cc1nccn1CCCC(=O)Nc1nc(C(C)C)nn1C` reads -1.37%; that for `O=C(COC1CCCC1)NCCc1nc(-c2ccccn2)cs1`, 6.94%.
As for `CCOC(=O)CNC(=O)c1scnc1C`, the figure is 5.35%.
The result for `COCCN(CCC#N)S(=O)(=O)c1ccc(F)cc1Cl` reads 2.13%; that for `CCN(CC)C(=O)CNC(=O)c1cnc(-c2ccccc2)nc1`, 12.7%; that for `Cc1cccc(C(=O)NC2CCN(c3cnn(C)c3)C2=O)c1C` (stereo unspecified), -1.2%.
As to `CC(CNC(=O)c1cc(Cl)ccc1I)N1CCCC1` (stereo unspecified), the cytotoxicity at 10 µM is -5.28%.
Regarding `Cc1nc(CN2CCN(C(=O)CCc3nc(C(C)(C)C)no3)CC2)cs1`, the cytotoxicity at 10 µM was 3.64%.
The result for `Cc1ccc(CN(C)C(=O)Cn2nc(-c3ccc(F)cc3)oc2=O)cc1` reads -20.6%.
As for `Cc1ccc(OCCCC(=O)NC(C)c2ccc(S(N)(=O)=O)cc2)cc1` (stereo unspecified), the cytotoxicity at 10 µM is -2.69%.
Consider `O=C(c1ccccc1)C1CCN(Cc2cc3c(cc2O)CCC3)CC1`, for which the cytotoxicity at 10 µM came to 24.2%.
In the case of `O=C(NC1CC1)NC(c1cc(F)ccc1F)C1CC1` (stereo unspecified), the cytotoxicity at 10 µM is -12.8%.
Consider `CCn1c(CN(C)C(=O)c2ccc(OC)nc2)nc2ccccc21`, for which the cytotoxicity at 10 µM is -6.23%.
With `CCCOc1ccc(CNCCn2cccn2)cc1`, the cytotoxicity at 10 µM stood at 9.66%.
As for `COc1ccc(C(=O)NCCCNc2ncccn2)c(OC)c1`, the figure is -7.4%; as for `CCCc1nnc(NCc2ccc(OC)c(C#N)c2)o1`, -0.808%; as for `CCOC(C(=O)N1CCn2c(C)nnc2C1)c1ccccc1` (stereo unspecified), 4.93%.
In the case of `CC(Cn1cccn1)NCCS(=O)(=O)c1ccc(Cl)cc1` (stereo unspecified), the cytotoxicity at 10 µM was -6.19%.
As for `C1CCC(NCC2(N3CCOCC3)CCSC2)C1` (stereo unspecified), the figure is -10.8%; as for `CN1CCN(S(=O)(=O)c2cccc(F)c2)c2cnccc21`, -2.95%; as for `COc1ccc2c(ccn2CC(=O)N2CCCC2c2cnn(C)c2)c1` (stereo unspecified), 3.74%.
For `Cc1cc(F)c(S(=O)(=O)Nc2ccn(CCCC#N)n2)cc1F`, the cytotoxicity at 10 µM is 19.3%.
Regarding `Cc1ncc(CNCC2CCC(C(N)=O)CC2)n1-c1ccccc1` (stereo unspecified), the cytotoxicity at 10 µM is -12.9%.
The result for `O=C(Cc1cccs1)N1Cc2nc(CN3CCCC3)oc2C1` reads -2.87%; that for `CN(Cc1cc(C(C)(C)C)n[nH]1)C(=O)c1c[nH]nc1-c1cccc(F)c1`, -3.39%; that for `COCCCC1(C(=O)O)CCCN(C(=O)c2ccc(C(C)C)[nH]c2=O)C1` (stereo unspecified), -52.9%.
Take `CNc1ncc(CN(C)C(=O)c2ccc(C3CCCO3)s2)cn1` (stereo unspecified): the cytotoxicity at 10 µM is 10.2%.
As for `Cc1nnsc1CN(C)C(=O)CCn1cnc2ccccc21`, the figure is 14.7%; as for `C=C(C)COc1cccc(C(=O)N(C)C(C)c2c(C)n[nH]c2C)c1` (stereo unspecified), 2.8%; as for `CCc1cnc(N)nc1NCCn1cc(Cl)cn1`, 1.5%.
The result for `CC(=O)N[C@@H]1CN(C2CCN(c3cccc(Cl)c3)CC2)C[C@H]1C(C)C` reads 1.6%; that for `CC(C)c1cncnc1N1CC[C@H](N2CCOCC2)[C@H](CCCO)C1`, 5.86%.
Take `CC(C)c1cc(CN2CCNCC2)no1`: the cytotoxicity at 10 µM was -10.9%.
With `CCOCC(=O)N1C[C@@H](O)[C@H](N(C)Cc2ccc(OC)cc2)C1`, the cytotoxicity at 10 µM stood at 0.307%.
As for `O=c1oc(-c2ccc(F)cc2)nn1CN1CCN(CC2CC2)CC1`, the figure is 1.44%.
The result for `O=C(NCc1ccccc1Cn1cncn1)C1CCCCC1` reads -2.06%; that for `CNS(=O)(=O)c1ccc(C(=O)N2CCCCC2c2ccc(C)cc2)o1` (stereo unspecified), -9.8%; that for `CN(C)C(=O)CCCS(=O)(=O)Cc1cc(Cl)c2c(c1)OCO2`, -4.52%.
On to `Cc1cnn(CC2CN(CC(=O)Nc3nncs3)CCO2)c1` (stereo unspecified), for which the cytotoxicity at 10 µM was -10%.
Regarding `CC(C)(CNC(=O)CCCOc1cccc(F)c1)C(N)=O`, the cytotoxicity at 10 µM is -6.54%.
The result for `COc1ccc(COCC(=O)N2CCN(CC(C)(C)O)CC2)cc1` reads -4.92%; that for `Cn1cc(C(=O)CC2CCCN2C(=O)c2cccc3ncccc23)cn1` (stereo unspecified), 6.19%.
As for `CCc1ccccc1C(=O)N1CCCC1CC(=O)c1cnn(C)c1` (stereo unspecified), the figure is -1.22%; as for `Cc1nc(C)n(C2CCCN(C(=O)CCCNc3ncccn3)C2)n1` (stereo unspecified), -4.26%; as for `Cn1cnnc1C1CCN(C(=O)Cc2ccc3c(c2)OCCO3)CC1`, -10.4%.
As for `COc1cc(CNCc2c(C)nn(C)c2N(C)C)ccc1C`, the figure is -9.16%; as for `CCc1sc(-c2nnc(CNCCn3cc(C)cn3)o2)cc1C`, -8.75%.
As to `Fc1cccc(F)c1Cn1c(C2CCCNC2)cc2cccnc21` (stereo unspecified), the cytotoxicity at 10 µM came to 2%.
With `CS(=O)(=O)N1C[C@H](C(=O)Nc2cccnc2)C[C@H]2OCC[C@H]21`, the cytotoxicity at 10 µM was 11.3%.
The result for `Cc1ccc(CN2CCCC3(COCCN(Cc4c[nH]nn4)C3)C2)o1` (stereo unspecified) reads -5.47%; that for `O=C(Cc1ccsc1)N1C[C@@H]2OCCN(CC3CCCO3)[C@@H]2C1` (stereo partly specified), -4.42%; that for `CCOCC1CN(Cc2ccc(OC)cc2)Cc2nn(C)cc21` (stereo unspecified), 3.65%.
`O=C([C@@H]1CCO[C@@H]2CCN(Cc3ccc(F)cc3)C[C@H]21)N1CCCCO1`: the cytotoxicity at 10 µM stood at 11.9%.
The result for `CN(C)C(=O)N1CCC2(CC1)CN(Cc1ccccn1)C(=O)CO2` reads 2.99%; that for `c1ccc(CN2Cc3[nH]nc(COCC4CC4)c3C2)nc1`, -1.83%.
As for `CCCS(=O)(=O)N1Cc2nccn2CC(CN2CCCC2)C1` (stereo unspecified), the figure is -131%.
As for `Fc1ccccc1CN1CCCC2(CCN(c3ncccn3)CC2)C1`, the figure is -132%; as for `CS(=O)(=O)N[C@@H]1CCN(Cc2nccs2)[C@H]1Cc1ccncc1`, -2.48%.
For `Cc1ccc(C(=O)N2C[C@@H]3CCCO[C@@H]3[C@H](N3CCCC3)C2)cn1`, the cytotoxicity at 10 µM is -3.8%.
`c1cncc(CN2CCc3ncnc(C4CCOC4)c3CC2)c1` (stereo unspecified): the cytotoxicity at 10 µM turned out to be 5.02%.
For `CN(Cc1ccco1)[C@@H]1CN(Cc2cccnc2)C[C@@H]2CCCO[C@@H]21`, the cytotoxicity at 10 µM was determined as 8.49%.
The result for `Cc1occc1C(=O)N1C[C@H]2CCCC(OCc3cccnc3)[C@H]2C1` (stereo partly specified) reads 2.72%; that for `Cn1cc(CN2C[C@@H]3COC[C@]3(CNC(=O)c3ccccc3)C2)cn1`, -4.02%.
As to `O=C(NC[C@H]1CCCO1)c1ccc(S(=O)(=O)N2C[C@H]3C[C@@H]2CN3)cc1`, the cytotoxicity at 10 µM was determined as 2.5%.
As for `CN(C)S(=O)(=O)N1C[C@H]2CC[C@@H](C1)N(C/C=C/c1ccc(F)cc1)C2`, the figure is -1.23%.
